{
  "source": "ChEMBL document CHEMBL1158120",
  "about": "“Cytotoxic oxygenated triterpenoid saponins from Symplocos chinensis” (J Nat Prod, 2006)",
  "type_in_all_cases": "functional, cell-based",
  "key": {"[1]": {"tested_on": "HCT-8", "assay": "Cytotoxicity against human HCT8 cells by MTT assay", "outline": "(§1)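 MTT read-out of tumour-cell viability. IC50 values in µM are reported as means of three independent experiments.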"}, "[2]": {"tested_on": "Bel-7402", "assay": "Cytotoxicity against human Bel-7402 cells by MTT assay", "outline": "as §1"}, "[3]": {"tested_on": "BGC-823", "assay": "Cytotoxicity against human BGC-823 cells by MTT assay", "outline": "as §1"}, "[4]": {"tested_on": "A549", "assay": "Cytotoxicity against human A549 cells by MTT assay", "outline": "as §1"}, "[5]": {"tested_on": "A2780", "assay": "Cytotoxicity against human A2780 cells by MTT assay", "outline": "as §1"}},
  "note": "pIC50: −log10 of the molar value.",
  "data": [
    {"smiles": "CCC(C)C(=O)O[C@H]1[C@H](OC(=O)/C=C/c2ccccc2)C(C)(C)C[C@H]2C3=CC[C@@H]4[C@@]5(C)CC[C@H](O[C@@H]6O[C@H](C(=O)O)[C@@H](O)[C@H](O)[C@H]6O[C@@H]6O[C@H](CO)[C@@H](O)[C@H](O)[C@H]6O)C(C)(C)[C@@H]5CC[C@@]4(C)[C@]3(C)[C@@H](O)[C@@H](O)[C@]21CO", "note": "(stereo not given in full) [SYMPLOCOSOSIDE N]", "values": [
      {"measurement": "pIC50", "setting": "[1]", "result": 5.74},
      {"measurement": "pIC50", "setting": "[2]", "result": 5.77},
      {"measurement": "pIC50", "setting": "[3]", "result": "< 5.00"},
      {"measurement": "pIC50", "setting": "[4]", "result": "< 5.00"},
      {"measurement": "pIC50", "setting": "[5]", "result": 5.49}
    ]},
    {"smiles": "CCC(C)C(=O)O[C@H]1[C@H](OC(=O)/C=C(/C)CCC=C(C)C)C(C)(C)C[C@H]2C3=CC[C@@H]4[C@@]5(C)CC[C@H](O[C@@H]6O[C@H](C(=O)O)[C@@H](O)[C@H](O)[C@H]6O[C@@H]6O[C@H](CO)[C@@H](O)[C@H](O)[C@H]6O)C(C)(C)[C@@H]5CC[C@@]4(C)[C@]3(C)[C@@H](O)[C@@H](O)[C@]21CO", "note": "(stereo not given in full) [SYMPLOCOSOSIDE R]", "values": [
      {"measurement": "pIC50", "setting": "[1]", "result": 5.36},
      {"measurement": "pIC50", "setting": "[2]", "result": 5.39},
      {"measurement": "pIC50", "setting": "[3]", "result": "< 5.00"},
      {"measurement": "pIC50", "setting": "[4]", "result": "< 5.00"},
      {"measurement": "pIC50", "setting": "[5]", "result": 5.72}
    ]},
    {"smiles": "CCC(C)C(=O)O[C@H]1[C@H](OC(=O)/C=C(\\C)CCC=C(C)C)C(C)(C)C[C@H]2C3=CC[C@@H]4[C@@]5(C)CC[C@H](O[C@@H]6O[C@H](C(=O)O)[C@@H](O)[C@H](O)[C@H]6O[C@@H]6O[C@H](CO)[C@@H](O)[C@H](O)[C@H]6O)C(C)(C)[C@@H]5CC[C@@]4(C)[C@]3(C)[C@@H](O)[C@@H](O)[C@]21CO", "note": "(stereo not given in full)", "values": [
      {"measurement": "pIC50", "setting": "[1]", "result": "< 5.00"},
      {"measurement": "pIC50", "setting": "[2]", "result": "< 5.00"},
      {"measurement": "pIC50", "setting": "[3]", "result": "< 5.00"},
      {"measurement": "pIC50", "setting": "[4]", "result": "< 5.00"},
      {"measurement": "pIC50", "setting": "[5]", "result": 5.72}
    ]},
    {"smiles": "CC(=O)O[C@@H]1[C@@H](O[C@@H]2O[C@H](CO)[C@@H](O)[C@H](O)[C@H]2O)[C@H](O[C@H]2CC[C@]3(C)[C@H]4CC=C5[C@@H]6CC(C)(C)[C@@H](OC(=O)/C=C(\\C)CCC=C(C)C)[C@H](OC(=O)C(C)C)[C@]6(CO)[C@H](O)[C@H](O)[C@@]5(C)[C@]4(C)CC[C@H]3C2(C)C)O[C@H](C(=O)O)[C@H]1O[C@@H]1O[C@@H](CO)[C@H](O)[C@H]1O", "note": "[SYMPLOCOSOSIDE M]", "values": [
      {"measurement": "pIC50", "setting": "[1]", "result": 5.57},
      {"measurement": "pIC50", "setting": "[2]", "result": 5.42},
      {"measurement": "pIC50", "setting": "[3]", "result": "< 5.00"},
      {"measurement": "pIC50", "setting": "[4]", "result": "< 5.00"},
      {"measurement": "pIC50", "setting": "[5]", "result": 5.64}
    ]},
    {"smiles": "CCCCOC(=O)[C@H]1O[C@@H](O[C@H]2CC[C@]3(C)[C@H]4CC=C5[C@@H]6CC(C)(C)C[C@H](OC(=O)/C=C(/C)CCC=C(C)C)[C@]6(CO)[C@H](O)[C@H](O)[C@@]5(C)[C@]4(C)CC[C@H]3C2(C)C)[C@H](O[C@@H]2O[C@H](CO)[C@@H](O)[C@H](O)[C@H]2O)[C@@H](O)[C@@H]1O[C@@H]1O[C@@H](CO)[C@H](O)[C@H]1O", "note": "[SYMPLOCOSOSIDE F]", "values": [
      {"measurement": "pIC50", "setting": "[1]", "result": 5.40},
      {"measurement": "pIC50", "setting": "[2]", "result": "< 5.00"},
      {"measurement": "pIC50", "setting": "[3]", "result": "< 5.00"},
      {"measurement": "pIC50", "setting": "[4]", "result": "< 5.00"},
      {"measurement": "pIC50", "setting": "[5]", "result": "< 5.00"}
    ]},
    {"smiles": "CC1(C)C[C@H]2C3=CC[C@@H]4[C@@]5(C)CC[C@H](O)C(C)(C)[C@@H]5CC[C@@]4(C)[C@]3(C)[C@@H](O)[C@@H](O)[C@@]2(CO)[C@@H](O)[C@@H]1O", "note": "[R1-barrigenol]", "values": [
      {"measurement": "pIC50", "setting": "[1]", "result": "< 5.00"},
      {"measurement": "pIC50", "setting": "[2]", "result": "< 5.00"},
      {"measurement": "pIC50", "setting": "[3]", "result": "< 5.00"},
      {"measurement": "pIC50", "setting": "[4]", "result": "< 5.00"},
      {"measurement": "pIC50", "setting": "[5]", "result": "< 5.00"}
    ]}
  ]
}
